In ChEMBL document CHEMBL1153132, “Novel sulfamoyl benzamides as selective CB(2) agonists with improved in vitro metabolic stability” (Bioorg Med Chem Lett, 2010):
Activity calls are given as the source filed them.

Assays:
Cannabinoid receptor 1 = Cannabinoid receptor 1 (Homo sapiens, UniProt P21554); assay: Displacement of [3H]CP-55940 from human CB1 receptor
Method in brief: (§1)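 Membranes with cloned human CB1 or CB2 receptors; test ligand displaces [3H]CP-55940; Ki values are geometric means of at least three separate determinations.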

Cannabinoid receptor 2 [1] = biological target: T1, Cannabinoid receptor 2 (Homo sapiens, UniProt P34972); assay: Displacement of [3H]CP-55940 from human CB2 receptor; method in brief: as §1
Target sequence in this assay (P34972 whole entry): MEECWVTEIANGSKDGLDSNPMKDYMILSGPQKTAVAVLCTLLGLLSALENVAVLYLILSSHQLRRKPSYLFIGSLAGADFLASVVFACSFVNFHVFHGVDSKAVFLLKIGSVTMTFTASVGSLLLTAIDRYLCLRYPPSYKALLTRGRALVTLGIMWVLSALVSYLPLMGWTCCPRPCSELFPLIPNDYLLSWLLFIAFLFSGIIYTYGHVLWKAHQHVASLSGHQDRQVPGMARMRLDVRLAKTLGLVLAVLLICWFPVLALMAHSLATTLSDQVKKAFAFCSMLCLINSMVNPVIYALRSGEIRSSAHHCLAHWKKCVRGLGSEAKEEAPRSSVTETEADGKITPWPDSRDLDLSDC

Cannabinoid receptor 2 [2] = biological target: T2, Cannabinoid receptor 2 (Rattus norvegicus, UniProt Q9QZN9); assay: Agonist activity at rat brain CB2 receptor by GTPgammaS binding assay; assay type: functional
T2 sequence (Q9QZN9 whole entry): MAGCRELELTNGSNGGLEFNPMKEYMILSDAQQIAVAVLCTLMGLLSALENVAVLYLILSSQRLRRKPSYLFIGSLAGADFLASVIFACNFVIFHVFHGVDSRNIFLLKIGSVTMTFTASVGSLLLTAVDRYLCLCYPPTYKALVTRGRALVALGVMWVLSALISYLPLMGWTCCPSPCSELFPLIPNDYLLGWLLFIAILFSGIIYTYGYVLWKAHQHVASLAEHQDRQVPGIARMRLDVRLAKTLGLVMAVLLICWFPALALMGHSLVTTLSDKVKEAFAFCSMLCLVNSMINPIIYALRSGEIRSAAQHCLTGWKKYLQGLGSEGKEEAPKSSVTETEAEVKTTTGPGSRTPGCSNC

Homo sapiens = species on record: Homo sapiens; assay: Selectivity, ratio of Ki for human CB1 to Ki for human CB2
Method in brief: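 Ki at each receptor came from displacement of [³H]CP-55940 binding in membranes containing cloned human CB₁ or CB₂ receptor. Ki values are geometric means of at least three separate determinations. Selectivity is Ki CB₁ divided by Ki CB₂.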

Liver microsomes [3] = assay: Metabolic stability in rat liver microsomes; assay type: ADME, Microsome
Method in brief: (§2)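 Parent compound incubated with rat (RLM) or human (HLM) liver microsomes for 30 min; result given as % parent remaining.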

Liver microsomes [4] = assay: Metabolic stability in human liver microsomes; assay type: ADME, Microsome; method in brief: as §2
[5] = Clearance in Sprague-Dawley rat at 1 mg/kg, iv; assay type: ADME, organism-based; set-up: dose 1 mg/kg, route intravenous; details: in vivo
[6] = Volume of distribution at steady state in Sprague-Dawley rat at 1 mg/kg, iv; assay type: ADME, organism-based; set-up: dose 1 mg/kg, route intravenous; details: in vivo, read-out: Vdss
[7] = Half life in Sprague-Dawley rat at 1 mg/kg, iv; assay type: ADME, organism-based; set-up: dose 1 mg/kg, route intravenous; details: in vivo
[8] = AUC (0 to infinity) in Sprague-Dawley rat at 1 mg/kg, iv; assay type: ADME, organism-based; set-up: time infinity, dose 1 mg/kg, route intravenous; details: plasma
[9] = AUC (0 to infinity) in Sprague-Dawley rat at 100 mg/kg, po; assay type: ADME, organism-based; set-up: time infinity, dose 100 mg/kg, route oral; details: plasma
[10] = Tmax in Sprague-Dawley rat at 100 mg/kg, po; assay type: ADME, organism-based; set-up: dose 100 mg/kg, route oral; details: in vivo
Method in brief: (§3)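 Male Sprague-Dawley rats dosed 100 mg/kg po. Cmax and oral F are mean ± SD of three animals; F is referenced to a 1.0 mg/kg iv dose; Tmax is given as median and range.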

[11] = Cmax in Sprague-Dawley rat at 100 mg/kg, po; assay type: ADME, organism-based; set-up: dose 100 mg/kg, route oral; details: in vivo; method in brief: as §3
[12] = Oral bioavailability in Sprague-Dawley rat at 100 mg/kg; assay type: ADME, organism-based; details: in vivo; method in brief: as §3
Rattus norvegicus = assay: Antiallodynic effect against rat hind paw insition model assessed as paw withdrawal at 30 mg/kg, ip; assay type: functional, organism-based; set-up: dose 30 mg/kg
Method in brief: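 Rat hindpaw incision surgery model with vehicle and morphine treatment groups. Mechanical paw withdrawal threshold of the left hindpaw was followed over time. Data are mean ± SEM; one-way ANOVA with post-hoc protected t-test versus the vehicle-treated surgery group.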

Cannabinoid receptor 2 [13] = biological target: T1, Cannabinoid receptor 2; assay: Inhibition of [3H]CP-55940 binding to human CB2 receptor at 10 uM
Target sequence in this assay (P34972 whole entry, looked up): as the sequence (P34972 whole entry) above

Chain of Cannabinoid receptor 1 (P21554 whole entry): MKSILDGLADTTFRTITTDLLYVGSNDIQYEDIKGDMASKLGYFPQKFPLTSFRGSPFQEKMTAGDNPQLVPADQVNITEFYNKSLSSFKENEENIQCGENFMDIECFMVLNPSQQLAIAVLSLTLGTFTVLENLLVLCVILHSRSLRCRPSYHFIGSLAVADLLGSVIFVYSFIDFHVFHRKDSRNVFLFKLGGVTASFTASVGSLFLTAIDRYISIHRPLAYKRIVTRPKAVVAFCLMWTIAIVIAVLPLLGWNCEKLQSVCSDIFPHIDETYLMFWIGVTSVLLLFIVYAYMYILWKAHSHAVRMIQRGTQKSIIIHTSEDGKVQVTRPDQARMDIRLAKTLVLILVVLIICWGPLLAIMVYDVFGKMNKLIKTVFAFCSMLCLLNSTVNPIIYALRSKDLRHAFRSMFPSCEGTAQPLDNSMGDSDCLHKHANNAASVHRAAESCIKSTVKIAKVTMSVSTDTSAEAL

Compound	Ki (Cannabinoid receptor 1) [nM]	Ki (Cannabinoid receptor 2 [1]) [nM]	EC50 (Cannabinoid receptor 2 [2]) [nM]	Ratio Ki (Homo sapiens)	Stability (Liver microsomes [3]) [%]	Stability (Liver microsomes [4]) [%]	also measured
CCC(C)(C)C(=O)Nc1cc(C)c(C)c(S(=O)(=O)N2CCOCC2)c1	2500	17	38	150	28	17	clearance [5]: 70 mL/min/kg; Vd [6]: 2.5 L/kg; half-life [7]: 42 min; AUC(0-inf) [8]: 237 ng·h/mL; AUC(0-inf) [9]: 4800 ng·h/mL; Tmax [10]: 6 h; Cmax [11]: 1220 ng/mL; bioavailability [12]: 22%; Activity (Rattus norvegicus): Active
Cc1ccc(NC(=O)C2C(C)(C)C2(C)C)cc1S(=O)(=O)N1CCOCC1			11	150	2	1	
Cc1cc(NC(=O)C(C)(C)c2ccccc2)cc(S(=O)(=O)N2CCOCC2)c1C		120					
CCC(C)(C)C(=O)Nc1cc(C)c(C)c(S(=O)(=O)NC2CCCC2)c1	3400	94	98	36			
CCC(C)(C)C(=O)Nc1cc(C)c(C)c(S(=O)(=O)N2CC[C@H](O)C2)c1		90	73				inhibition (Cannabinoid receptor 2 [13]): 6.3%
CCC(C)(C)C(=O)Nc1cc(S(=O)(=O)N2CCOCC2)c(C)cc1C		760					
CCC(C)(C)C(=O)Nc1cc2c(c(S(=O)(=O)N3CCOCC3)c1)CCC2	1700	12	1700	140	9	10	
CCC(C)(C)C(=O)Nc1cc(C)c(C)c(S(=O)(=O)N2CCC[C@@H]2CO)c1		43	98				inhibition (Cannabinoid receptor 2 [13]): 8.3%
Cc1cc(NC(=O)C2C(C)(C)C2(C)C)cc(S(=O)(=O)N2CCOCC2)c1C	1100	16	66	69	31	17	
Cc1cc(NC(=O)C(C)(C)C)cc(S(=O)(=O)N2CCOCC2)c1C	3100	40	90	78	37	52	
CCC(C)(C)C(=O)Nc1cc(C)c(C)c(S(=O)(=O)N2CCSC2)c1	2100	6.9	12	300	0	0	
Cc1cc(NC(=O)C(C)(C(F)(F)F)C(F)(F)F)cc(S(=O)(=O)N2CCOCC2)c1C	780	6.6	11	120	22	11	
CCCC(C)(C)C(=O)Nc1cc(C)c(C)c(S(=O)(=O)N2CCOCC2)c1	830	9.7	21	86	9	1	
CCC(C)(C)C(=O)Nc1cc2c(c(S(=O)(=O)N3CCOCC3)c1)CCCC2	1400	14	1400	100	2	1	
CCC(C)(C)C(=O)Nc1cc(S(=O)(=O)N2CCOCC2)c(C)c(C)c1C		410					
CCC(C)(C)C(=O)Nc1cc(C)c(C)c(S(=O)(=O)N2CCS(=O)(=O)CC2)c1		8.4	20		10	1	inhibition (Cannabinoid receptor 2 [13]): 18%
CCC(C)(C)C(=O)Nc1cc(S(=O)(=O)N2CCOCC2)cc(C)c1C							inhibition (Cannabinoid receptor 2 [13]): 15%
CCC(C)(C)C(=O)Nc1cc(C)c(C)c(S(=O)(=O)N2CCCCCC2)c1	1800	9	22	200	0	0	
CCC(C)(C)C(=O)Nc1cc(C)c(C)c(S(=O)(=O)N2CCCCC2)c1	650	2.7	13	240	0	0	
COCCC(C)(C)C(=O)Nc1cc(C)c(C)c(S(=O)(=O)N2CCOCC2)c1		110					
Cc1cc(NC(=O)C(C)(C)O)cc(S(=O)(=O)N2CCOCC2)c1C		2080					
CCCCC(C)(C)C(=O)Nc1cc(C)c(C)c(S(=O)(=O)N2CCOCC2)c1	140	1.1	82	130	0	0	
CCC(C)(C)C(=O)Nc1ccc(C)c(S(=O)(=O)N2CCOCC2)c1		290					
CCC(C)(C)C(=O)Nc1cc(C)c(C)c(S(=O)(=O)NCC2CC2)c1	3800	66	135	57			
